Results as given in ChEMBL document CHEMBL2086393, “Haloenol pyranones and morpholinones as antineoplastic agents of prostate cancer” (Bioorg Med Chem Lett, 2012).
pIC50: −log10 of the molar value. Calls of active or inactive are those of the source. The calls are words filed in the database; no cut-off is given here.

What was measured:
LNCaP [1] = experiment: Cell cycle arrest in human LNCAP cells assessed as decrease in S phase cells at 10 uM after 24 hrs by PI-based flow cytometric analysis relative to control; type: functional
Method in brief: (§1)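 LNCaP cells were treated for 24 h at 5 or 10 μM. Cells were stained with propidium iodide and analysed by flow cytometry for the percentages in G1, S and G2/M phases, compared with control.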

PC-3 [2] = experiment: Antineoplastic activity against human PC3 cells after 48 hrs by MTT assay; type: functional, cell-based; details: PC-3, 48 h
Method in brief: (§2)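 LNCaP and PC-3 human prostate cancer cells were exposed to compound for 24, 48 or 72 h, and growth was read as the change in MTT staining. IC50 was calculated from 3–5 experiments, each run in duplicate on separate cell passages.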

LNCaP [3] = experiment: Cell cycle arrest in human LNCAP cells assessed as decrease in S phase cells at 5 uM after 24 hrs by PI-based flow cytometric analysis relative to control; type: functional; method in brief: as §1
LNCaP [4] = experiment: Antineoplastic activity against human LNCAP cells after 48 hrs by MTT assay; type: functional, cell-based; method in brief: as §2
LNCaP [5] = experiment: Cell cycle arrest in human LNCAP cells assessed as increase in G1 phase cells at 10 uM after 24 hrs by PI-based flow cytometric analysis relative to control; type: functional; method in brief: as §1
LNCaP [6] = experiment: Induction of necrosis in human LNCAP cells at 5 uM after 72 hrs by phase-contrast microscopic analysis; type: functional, cell-based
Method in brief: (§3)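 LNCaP cells were treated at 5 μM for 72 h. Cells were inspected by eye under phase-contrast microscopy for changes in shape and differentiation, death, and signs of apoptosis or necrosis, compared with a DMSO vehicle control.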

PC-3 [7] = experiment: Antineoplastic activity against human PC3 cells after 24 hrs by MTT assay; type: functional, cell-based; details: PC-3, 24 h; method in brief: as §2
LNCaP [8] = experiment: Antineoplastic activity against human LNCAP cells after 72 hrs by MTT assay; type: functional, cell-based; method in brief: as §2
PC-3 [9] = experiment: Antineoplastic activity against human PC3 cells after 72 hrs by MTT assay; type: functional, cell-based; details: PC-3, 72 h; method in brief: as §2
LNCaP [10] = experiment: Induction of apoptosis in human LNCAP cells at 5 uM after 72 hrs by phase-contrast microscopic analysis; type: functional, cell-based; method in brief: as §3
LNCaP [11] = experiment: Cell cycle arrest in human LNCAP cells assessed as increase in G1 phase cells at 5 uM after 24 hrs by PI-based flow cytometric analysis relative to control; type: functional; method in brief: as §1
LNCaP [12] = experiment: Cell cycle arrest in human LNCAP cells assessed as decrease in G2/M phase cells at 5 uM after 24 hrs by PI-based flow cytometric analysis relative to control; type: functional; method in brief: as §1
Rattus norvegicus [13] = organism: Rattus norvegicus; experiment: Inhibition of iPLA2beta in rat kidney cytosol using arachidonoyl thio-phosphatidylcholine as substrate up to 100 uM after 0.5 hrs by spectrophotometry; type: tissue-based
Method in brief: (§4)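 Cytosolic fractions were preincubated with compound at 0–100 μM for 0.5 h. Arachidonoyl thiophosphatidylcholine, a hydrolysable thioester probe of PLA2 activity, was then added to follow enzyme activity.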

LNCaP [14] = experiment: Antineoplastic activity against human LNCAP cells after 24 hrs by MTT assay; type: functional, cell-based; method in brief: as §2
Rattus norvegicus [15] = organism: Rattus norvegicus; experiment: Inhibition of iPLA2beta in rat kidney cytosol using arachidonoyl thio-phosphatidylcholine as substrate after 0.5 hrs by spectrophotometry; type: tissue-based; method in brief: as §4
LNCaP [16] = experiment: Antineoplastic activity against human LNCAP cells at 5 to 13 uM by MTT assay; type: functional, cell-based; details: TDE = time-dependent effect; method in brief: as §2
LNCaP [17] = experiment: Cytotoxicity against human LNCAP cells assessed as change in cell shape at 5 uM after 72 hrs by phase-contrast microscopic analysis; type: functional, cell-based; method in brief: as §3
PC-3 [18] = experiment: Antineoplastic activity against human PC3 cells at 14 to 34 uM by MTT assay; type: functional, cell-based; details: TDE = time-dependent effect; method in brief: as §2
LNCaP [19] = experiment: Cytotoxicity against human LNCAP cells assessed as change in cell differentiation at 5 uM after 72 hrs by phase-contrast microscopic analysis; type: functional, cell-based; method in brief: as §3
LNCaP [20] = experiment: Cytotoxicity against human LNCAP cells assessed as cell death at 5 uM after 72 hrs by phase-contrast microscopic analysis; type: functional, cell-based; method in brief: as §3

| SMILES | Activity (LNCaP [1]) | pIC50 (PC-3 [2]) | Activity (LNCaP [3]) | pIC50 (LNCaP [4]) | Activity (LNCaP [5]) | Activity (LNCaP [6]) | pIC50 (PC-3 [7]) | pIC50 (LNCaP [8]) | pIC50 (PC-3 [9]) | Activity (LNCaP [10]) | Activity (LNCaP [11]) | Activity (LNCaP [12]) | inhibition (Rattus norvegicus [13]) | pIC50 (LNCaP [14]) | inhibition (Rattus norvegicus [15]) | Activity (LNCaP [16]) | Activity (LNCaP [17]) | Activity (PC-3 [18]) | Activity (LNCaP [19]) | Activity (LNCaP [20]) |
| --- | --- | --- | --- | --- | --- | --- | --- | --- | --- | --- | --- | --- | --- | --- | --- | --- | --- | --- | --- | --- |
| C#CCN1C/C(=C\Br)OC(=O)[C@H]1c1ccccc1 | Active | 5.22 | Active | 5.22 | Active | Active | 5.10 | 5.52 | 5.52 | Active | Active | Active | inactive | 5.22 |  |  |  |  |  |  |
| O=C1O/C(=C/Br)CCC1c1cccc2ccccc12 (racemic) [BROMOENOL LACTONE] | Active | 4.59 | Active | 5.30 | Active |  | 4.47 | 5.05 | 4.85 |  | Active | Active |  | 4.89 | Dose-dependent effect | tde | inactive | tde | inactive | inactive |
| C#CCN1C/C(=C\Br)OC(=O)[C@@H]1Cc1ccccc1 |  | 4.24 |  | 4.59 |  |  | 4.48 | 4.49 | 4.41 |  |  |  |  | 4.39 |  |  |  |  |  |  |
| C#CCN1C/C(=C\Br)OC(=O)[C@@H]1c1ccccc1 | Active | 4.89 | Active | 5.52 | Active |  | 4.82 | 5.52 | 5.30 |  | Active | Active | Active | 5.10 |  |  |  |  |  |  |
| O=C1O/C(=C/Br)CN(Cc2ccccc2)[C@H]1c1ccccc1 |  | 6.00 |  | 5.40 |  |  | 5.40 | 5.52 | 5.40 |  |  |  |  | 5.52 |  |  |  |  |  |  |
| C#CCN1CC(=O)O/C(=C/Br)C1 |  | 5.00 |  | 4.54 |  |  | 4.89 | 4.55 | 5.15 |  |  |  |  | 4.60 |  |  |  |  |  |  |
| O=C1O/C(=C/Br)CC[C@H]1c1cccc2ccccc12 |  |  |  |  |  |  |  |  |  |  |  |  | Active |  |  |  |  |  |  |  |
| O=C1CCC/C(=C\I)O1 |  | 4.82 |  | 5.30 |  |  | 4.49 | 5.15 | 4.80 |  |  |  |  | 5.05 |  |  |  |  |  |  |
| C#CCN1C/C(=C\I)OC(=O)[C@@H]1c1ccccc1 |  | 4.68 |  | 4.64 |  |  | 4.68 | 4.70 | 4.60 |  |  |  |  | 4.59 |  |  |  |  |  |  |
| O=C1CCC/C(=C\Br)O1 |  | 4.64 |  | 5.30 |  |  | 4.72 | 5.30 | 4.85 |  |  |  |  | 5.00 |  |  |  |  |  |  |
| O=C1O/C(=C/Br)CCC1c1ccccc1 (racemic) | Active | 5.00 | Active | 5.30 | Active |  | 4.57 | 5.40 | 5.22 |  | Active | Active |  | 4.51 | Dose-dependent effect |  | inactive |  | inactive | inactive |
